Experimental data: ChEMBL document CHEMBL4814017, “Discovery and optimization of novel 3-benzyl-N-phenyl-1H-pyrazole-5-carboxamides as bifunctional antidiabetic agents stimulating both insulin secretion and glucose uptake” (Eur J Med Chem, 2021)
Active and inactive are the calls of the source. The calls are words filed in the database; no cut-off is given here.

How the values were obtained:
[1] = Induction of insulin secretion in rat INS-1 cells assessed as glucose stimulation index at 10 uM followed by stimulated with 16.7 mM glucose measured after 1 hrs by ELISA relative to basal insulin level; format: functional, INS1
In short: (§1)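 Rat insulinoma INS-1 cells grown in RPMI 1640 with 11 mM glucose, 10% FBS, HEPES, pyruvate and 2-mercaptoethanol. After 24 h seeding, cells washed in KRB pH 7.4 with 3.3 mM glucose, starved 2 h, given compound for 30 min, then 3.3 mM (basal) or 16.7 mM glucose for 1 h. Insulin measured by rat insulin ELISA at 450 nm. GSI = stimulated/basal insulin. Triplicate, mean ± SD. Gliclazide control.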

[2] = Cytotoxicity against rat INS1 cells assessed as cell viability at 10 uM incubated for 24 hrs by MTT assay relative to untreated control; format: cell-based; conditions: read-out: Activity
[3] = Induction of insulin secretion in rat INS-1 cells assessed as glucose stimulation index at 5 uM followed by stimulated with 16.7 mM glucose measured after 1 hrs by ELISA relative to basal insulin level; format: functional, INS1; in short: as §1
[4] = system: C2C12; test: Induction of glucose uptake in mouse C2C12 cells incubated for 16 hrs in absence of insulin by 2-NBDG uptake assay; format: functional, cell-based; conditions: dose microM <=50, time 16.0 hrs
In short: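 Differentiated C2C12 myotubes (4 days, DMEM with 2% horse serum) held 16 h in DMEM with 2% BSA and 10% FBS, with or without compound and without insulin, after which basal glucose uptake was measured.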

[5] = system: C2C12; test: Activation of PI3K/Akt signalling pathway in mouse C2C12 cells assessed as increase in p-PI3K expression upto 50 uM incubated for 16 hrs by Western blot analysis; format: cell-based; conditions: filed as activator, dose microM <=50, time 16.0 hrs
In short: (§2)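 C2C12 myoblasts grown in DMEM to 90% confluence and differentiated 4 days in DMEM with 2% horse serum. Myotubes then held 16 h in DMEM with 2% BSA and 10% FBS with 0, 5, 10, 20 or 50 µM compound. Western blot for MG53, IRS-1, p-PI3K, PI3K, p-Akt, Akt and GAPDH.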

[6] = system: INS1; test: Activation of PI3K/Akt signalling pathway in rat INS1 cells assessed as increase in p-Akt expression at 2.5 to 10 uM after 24 hrs by Western blot analysis; format: cell-based; conditions: filed as activator, dose 2.5-10 µM
In short: (§3)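 INS-1 cells seeded in 6-well plates, grown 24 h, then treated 24 h with 0, 2.5, 5 or 10 µM; vehicle control 0.5% DMSO. Lysed in RIPA with 1 mM PMSF at 4 °C, protein by BCA. Blots probed for p-IRS-2 (Ser731), IRS-2, p-PI3K, PI3K, p-Akt (Ser473), Akt, PPAR-γ, PDX-1 and GAPDH, HRP anti-rabbit secondary, ECL detection, densitometry. Triplicate, n = 3, SD.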

[7] = system: INS1; test: Induction of PPARgamma expression in rat INS1 cells at 2.5 to 10 uM after 24 hrs by Western blot analysis; format: functional, cell-based; conditions: dose 2.5-10 µM; in short: as §3
[8] = system: INS1; test: Activation of PI3K/Akt signalling pathway in rat INS1 cells assessed as increase in p-PI3K expression at 2.5 to 10 uM after 24 hrs by Western blot analysis; format: cell-based; conditions: filed as activator, dose 2.5-10 µM; in short: as §3
[9] = system: 3T3-L1; test: Cytotoxicity against mouse 3T3-L1 cells assessed as reduction in cell viability incubated for 24 hrs by MTT assay; format: cell-based; conditions: 3t3-l1, 24 h
[10] = system: C2C12; test: Downregulation of MG53 level in mouse C2C12 cells after 16 hrs by Western blot analysis; format: functional, cell-based; conditions: dose microM <=50, time 16.0 hrs; in short: as §2
[11] = system: INS1; test: Induction of PDX-1 expression in rat INS-1 cells at 2.5 to 10 uM after 24 hrs by Western blot analysis; format: functional, cell-based; conditions: dose 2.5-10 µM; in short: as §3
[12] = Cytotoxicity against human LX2 cells assessed as reduction in cell viability incubated for 24 hrs by MTT assay; format: cell-based; conditions: lx-2, 24 h
[13] = system: C2C12; test: Activation of PI3K/Akt signalling pathway in mouse C2C12 cells assessed as increase in p-Akt expression upto 50 uM incubated for 16 hrs by Western blot analysis; format: cell-based; conditions: filed as activator, dose microM <=50, time 16.0 hrs; in short: as §2
[14] = system: C2C12; test: Upregulation of IRS-1 level in mouse C2C12 cells upto 50 uM after 16 hrs by Western blot analysis; format: functional, cell-based; conditions: dose microM <=50, time 16.0 hrs; in short: as §2
[15] = system: INS1; test: Activation of PI3K/Akt signalling pathway in rat INS1 cells assessed as increase in p-IRS2 expression at 2.5 to 10 uM after 24 hrs by Western blot analysis; format: cell-based; conditions: filed as activator, dose 2.5-10 µM; in short: as §3

COc1ccc(Cc2cc(C(=O)Nc3ccc(OC)cc3)[nH]n2)cc1
Activity_index [1]: 1.66 | viability at 24 h, 10 µM [2]: 105%

COc1cccc(NC(=O)c2cc(Cc3ccc(F)cc3)n[nH]2)c1OC
Activity_index [3]: 1.16 | viability at 24 h, 10 µM [2]: 102%

COc1ccc(Cc2cc(C(=O)Nc3ccccc3)[nH]n2)cc1
Activity_index [1]: 4.4 | viability at 24 h, 10 µM [2]: 105%

COc1ccc(Cc2cc(C(=O)Nc3cc(OC)ccc3OC)[nH]n2)cc1
Activity_index [3]: 2.35 | viability at 24 h, 10 µM [2]: 100%

Cc1ccc(S(=O)(=O)NC(=O)NN2CC3CCCC3C2)cc1 (stereo not drawn) [GLICLAZIDE]
Activity_index [1]: 5.86 | Activity_index [3]: 4.22 | viability at 24 h, 10 µM [2]: 98.7%

COc1ccc(Cc2cc(C(=O)Nc3ccc(F)cc3)[nH]n2)cc1
Activity_index [1]: 2.49 | viability at 24 h, 10 µM [2]: 105%

COc1ccc(Cc2cc(C(=O)Nc3cccc(OC)c3)[nH]n2)cc1
Activity_index [3]: 1.55 | viability at 24 h, 10 µM [2]: 102%

COc1ccc(Cc2cc(C(=O)Nc3ccc(C(F)(F)F)cc3)[nH]n2)cc1
Activity_index [1]: 2.07 | viability at 24 h, 10 µM [2]: 98.4%

COc1cccc(NC(=O)c2cc(Cc3ccc(F)cc3)n[nH]2)c1
Activity_index [3]: 7.49 | viability at 24 h, 10 µM [2]: 101%

COC(=O)c1ccc(NC(=O)c2cc(Cc3ccc(OC)cc3)n[nH]2)cc1
Activity_index [1]: 1.85 | viability at 24 h, 10 µM [2]: 99.2%

COc1ccc(Cc2cc(C(=O)Nc3ccccc3OC)[nH]n2)cc1
Activity_index [3]: 1.66 | viability at 24 h, 10 µM [2]: 101%

CC(C)(C)c1ccc(NC(=O)c2cc(Cc3ccc(F)cc3)n[nH]2)cc1
Activity_index [1]: 1.96 | viability at 24 h, 10 µM [2]: 98.6%

COc1ccc(NC(=O)c2cc(C(=O)c3ccc(Cl)cc3)n[nH]2)c(OC)c1
Activity_index [3]: 1.49 | viability at 24 h, 10 µM [2]: 100%

COc1ccc(N(C)C(=O)c2cc(Cc3ccc(Cl)cc3)n[nH]2)c(OC)c1
Activity_index [3]: 1.33 | viability at 24 h, 10 µM [2]: 93.3%

O=C(Nc1ccc2c(c1)OCO2)c1cc(Cc2ccc(F)cc2)n[nH]1
Activity_index [3]: 1.25 | viability at 24 h, 10 µM [2]: 97.6%

COc1ccc(NC(=O)c2cc(Cc3ccc(F)cc3)n[nH]2)c(OC)c1
Activity_index [3]: 1.93 | viability at 24 h, 10 µM [2]: 99.9%

O=C(Nc1ccc(C(F)(F)F)cc1)c1cc(Cc2ccc(Cl)cc2)n[nH]1
Activity_index [1]: 1.69 | viability at 24 h, 10 µM [2]: 102%

O=C(Nc1ccccc1)c1cc(Cc2ccc(F)cc2)n[nH]1
Activity_index [1]: 2 | viability at 24 h, 10 µM [2]: 100%

COc1ccc(NC(=O)c2cc(Cc3ccc(Cl)cc3)n[nH]2)cc1
Activity_index [1]: 7.59 | Activity_index [3]: 2.6 | viability at 24 h, 10 µM [2]: 101%

COc1ccc(Cc2cc(C(=O)Nc3ccc(OC)cc3OC)[nH]n2)cc1
Activity_index [3]: 1.58 | viability at 24 h, 10 µM [2]: 101%

COc1ccccc1NC(=O)c1cc(Cc2ccc(F)cc2)n[nH]1
Activity_index [3]: 3.67 | viability at 24 h, 10 µM [2]: 104%

O=C(Nc1ccc(C(F)(F)F)cc1)c1cc(Cc2ccc(F)cc2)n[nH]1
Activity_index [1]: 2.02 | viability at 24 h, 10 µM [2]: 92.8%

COc1ccc(NC(=O)c2cc(Cc3ccc(Cl)cc3)n[nH]2)c(OC)c1
Activity [4]: Dose-Dependent Effect | Activity [5]: Active | Activity [6]: Dose-Dependent Effect | Activity [7]: Active | Activity [8]: Dose-Dependent Effect | Activity [9]: Non-Toxic | inhibition [10]: Dose-Dependent Effect | Activity_index [3]: 14.9 | Activity [11]: Active | Activity [12]: Non-Toxic | viability at 24 h, 10 µM [2]: 96.3% | Activity [13]: Active | Activity [14]: Active | Activity [15]: Dose-Dependent Effect

COc1ccc(OC)c(NC(=O)c2cc(Cc3ccc(F)cc3)n[nH]2)c1
Activity_index [3]: 1.52 | viability at 24 h, 10 µM [2]: 104%

COc1ccc(NC(=O)c2cc(Cc3ccc(Cl)cc3)nn2C)c(OC)c1
Activity_index [3]: 1.37 | viability at 24 h, 10 µM [2]: 96.2%

COc1ccc(NC(=O)c2cc(Cc3ccc(F)cc3)n[nH]2)cc1
Activity_index [1]: 2.03 | viability at 24 h, 10 µM [2]: 95.6%

COc1ccc(Cc2cc(C(=O)Nc3cccc(OC)c3OC)[nH]n2)cc1
Activity_index [3]: 1.13 | viability at 24 h, 10 µM [2]: 98.9%

COc1ccc(OC)c(NC(=O)c2cc(Cc3ccc(Cl)cc3)n[nH]2)c1
Activity_index [3]: 3.25 | viability at 24 h, 10 µM [2]: 97.9%

O=C(Nc1ccccc1)c1cc(Cc2ccc(Cl)cc2)n[nH]1
Activity_index [1]: 5.24 | viability at 24 h, 10 µM [2]: 109%

O=C(Nc1ccc2c(c1)OCO2)c1cc(Cc2ccc(Cl)cc2)n[nH]1
Activity_index [3]: 1.29 | viability at 24 h, 10 µM [2]: 101%

COC(=O)c1ccc(NC(=O)c2cc(Cc3ccc(Cl)cc3)n[nH]2)cc1
Activity_index [1]: 1.48 | viability at 24 h, 10 µM [2]: 101%

COc1ccc(Cc2cc(C(=O)Nc3ccc4c(c3)OCO4)[nH]n2)cc1
Activity_index [3]: 1.13 | viability at 24 h, 10 µM [2]: 102%

COc1ccc(NC(=O)c2cc(Cc3cccc(Cl)c3)n[nH]2)c(OC)c1
Activity_index [3]: 1.29 | viability at 24 h, 10 µM [2]: 97.7%

O=C(Nc1ccc(F)cc1)c1cc(Cc2ccc(Cl)cc2)n[nH]1
Activity_index [1]: 6.73 | viability at 24 h, 10 µM [2]: 94.9%

COc1ccccc1NC(=O)c1cc(Cc2ccc(Cl)cc2)n[nH]1
Activity_index [3]: 1.56 | viability at 24 h, 10 µM [2]: 98.1%

COc1cccc(NC(=O)c2cc(Cc3ccc(Cl)cc3)n[nH]2)c1OC
Activity_index [3]: 1.85 | viability at 24 h, 10 µM [2]: 98.8%

COc1cccc(NC(=O)c2cc(Cc3ccc(Cl)cc3)n[nH]2)c1
Activity_index [3]: 1.54 | viability at 24 h, 10 µM [2]: 96.5%

COc1ccc(NC(=O)c2cc(Cc3ccccc3Cl)n[nH]2)c(OC)c1
Activity_index [3]: 2.43 | viability at 24 h, 10 µM [2]: 102%

O=C(Nc1ccc(F)cc1)c1cc(Cc2ccc(F)cc2)n[nH]1
Activity_index [1]: 1.86 | viability at 24 h, 10 µM [2]: 100%

COc1ccc(Cc2cc(C(=O)Nc3ccc(C(C)(C)C)cc3)[nH]n2)cc1
Activity_index [1]: 1.64 | viability at 24 h, 10 µM [2]: 99.4%

CC(C)(C)c1ccc(NC(=O)c2cc(Cc3ccc(Cl)cc3)n[nH]2)cc1
Activity_index [1]: 4.89 | viability at 24 h, 10 µM [2]: 97.5%

COC(=O)c1ccc(NC(=O)c2cc(Cc3ccc(F)cc3)n[nH]2)cc1
Activity_index [1]: 1.42 | viability at 24 h, 10 µM [2]: 102%
